The source made the active and inactive calls. The calls are words filed in the database; no cut-off is given here.
What was measured:
[1] = biological target: T1, DNA topoisomerase 1 (Homo sapiens) (UniProt P11387); experiment: Inhibition of human recombinant Top1-mediated DNA cleavage by polyacrylamide gel electrophoresis relative to camptothecin; parameters: concentration or dose not given beside the values; settings: concentration not given here
T1 sequence (whole entry): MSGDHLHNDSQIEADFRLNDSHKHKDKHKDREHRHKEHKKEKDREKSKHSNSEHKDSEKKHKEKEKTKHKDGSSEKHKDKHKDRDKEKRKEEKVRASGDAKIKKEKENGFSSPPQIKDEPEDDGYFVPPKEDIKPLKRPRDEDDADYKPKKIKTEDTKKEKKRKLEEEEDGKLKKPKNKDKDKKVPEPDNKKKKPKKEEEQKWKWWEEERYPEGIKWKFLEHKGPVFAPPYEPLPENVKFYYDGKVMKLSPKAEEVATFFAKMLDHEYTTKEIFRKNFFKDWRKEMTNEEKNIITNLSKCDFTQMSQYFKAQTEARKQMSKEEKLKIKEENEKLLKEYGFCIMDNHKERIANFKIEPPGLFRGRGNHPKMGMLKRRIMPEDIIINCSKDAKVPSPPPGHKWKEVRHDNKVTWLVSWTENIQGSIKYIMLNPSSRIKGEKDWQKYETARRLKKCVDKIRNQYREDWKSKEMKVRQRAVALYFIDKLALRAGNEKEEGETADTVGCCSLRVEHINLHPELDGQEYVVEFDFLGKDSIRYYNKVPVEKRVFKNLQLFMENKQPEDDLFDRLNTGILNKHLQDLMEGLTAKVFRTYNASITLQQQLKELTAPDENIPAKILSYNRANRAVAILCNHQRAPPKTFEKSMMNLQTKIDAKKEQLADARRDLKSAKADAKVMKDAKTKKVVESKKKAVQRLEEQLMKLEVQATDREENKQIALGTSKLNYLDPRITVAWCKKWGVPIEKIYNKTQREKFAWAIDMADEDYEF
How it was run: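 Baculovirus-purified human recombinant Top1 was incubated for 20 min at 25 °C, with compounds at various concentrations, with about 2 nM of a 117-bp oligonucleotide 3′-end-labeled with [α-³²P]dGTP. Reactions were stopped with 0.5% SDS and run on 20% denaturing PAGE. Cleavage bands were phosphorimaged and graded semiquantitatively against 1 μM camptothecin.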

[2] = biological target: T2, Tyrosyl-DNA phosphodiesterase 1 (Homo sapiens, UniProt Q9NUW8); experiment: Inhibition of human Tdp1 in Tdp1-deficient chicken DT40 whole cell extract using 5'-[32P]-labeled single-stranded DNA oligonucleotide containing 3'-phosphotyrosine as substrate after 15 mins by PAGE analysis
[3] = biological target: T2, Tyrosyl-DNA phosphodiesterase 1; experiment: Binding affinity to human recombinant Tdp1 at 0.4 to 33 uM by surface plasmon resonance spectroscopy analysis
How it was run: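 Amine-coupled to a CM5 chip to about 4000 RU; before coupling, Tdp1 (1 μM) was preloaded for 20 min with 2 μM 3′-phosphate 14-mer in 10 mM sodium acetate pH 4.5 to shield the active site, then the oligo was stripped with 1 M NaCl. Analyte was injected in 10 mM Hepes, 150 mM NaCl, 0.01% Tween 20, 5% DMSO, pH 7.5, at 30 μL/min, 25 °C. Responses were corrected against a Tdp1-free reference surface, buffer cycles and DMSO calibration.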

[4] = Growth inhibition of human NCI60 cells; format: functional
[5] = biological target: T2, Tyrosyl-DNA phosphodiesterase 1; experiment: Inhibition of human recombinant Tdp1 using 5'-[32P]-labeled single-stranded DNA oligonucleotide containing 3'-phosphotyrosine as substrate assessed as prevention of generation of oligonucleotide with free 3'-phosphate after 15 mins by PAGE analysis

T2 sequence (Q9NUW8 whole entry): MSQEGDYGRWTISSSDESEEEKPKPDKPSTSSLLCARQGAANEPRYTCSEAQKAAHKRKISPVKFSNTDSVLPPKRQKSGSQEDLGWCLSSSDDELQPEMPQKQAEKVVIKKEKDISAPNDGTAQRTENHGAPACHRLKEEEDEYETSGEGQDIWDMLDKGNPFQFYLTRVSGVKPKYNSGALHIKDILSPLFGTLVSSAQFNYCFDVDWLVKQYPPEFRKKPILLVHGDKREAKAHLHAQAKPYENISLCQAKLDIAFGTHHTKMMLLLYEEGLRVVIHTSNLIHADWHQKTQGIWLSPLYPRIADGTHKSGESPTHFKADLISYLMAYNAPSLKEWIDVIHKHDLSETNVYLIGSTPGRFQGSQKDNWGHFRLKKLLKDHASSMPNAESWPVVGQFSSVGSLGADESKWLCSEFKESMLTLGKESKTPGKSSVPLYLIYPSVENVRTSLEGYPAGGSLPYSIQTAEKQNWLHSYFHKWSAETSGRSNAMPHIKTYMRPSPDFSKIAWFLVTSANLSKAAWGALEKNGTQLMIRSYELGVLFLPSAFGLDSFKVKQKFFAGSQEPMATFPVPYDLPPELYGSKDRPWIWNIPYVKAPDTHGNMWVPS

Row | SMILES | inhibition [1] [%] | IC50 [5] [µM] | IC50 [2] [µM] | Activity [3] | GI50 [4] [µM]
1 | NCCCn1c2c(c3ccccc3c1=O)C(=O)c1ccccc1-2 | 75 |  | 29.5 | Active | 
2 | NCCCCCCCCCCn1c2c(c3ccccc3c1=O)C(=O)c1ccccc1-2 | 0 | 14.1 | 21.3 |  | 
3 | NCCCCCCCCCCCCn1c2c(c3ccccc3c1=O)C(=O)c1ccccc1-2 | 0 | 15.1 | 33 |  | 
4 | NCCCCCCCCCCCn1c2c(c3ccccc3c1=O)C(=O)c1ccccc1-2 | 20 | 12.8 | 14.1 |  | 
5 | NCCCCCCn1c2c(c3ccccc3c1=O)C(=O)c1ccccc1-2 | 50 | 25 | 35 |  | 

Second part, led by results:

Row | inhibition [1] [%] | IC50 [5] [µM] | SMILES | IC50 [2] [µM] | Activity [3] | GI50 [4] [µM]
6 | 50 | > 111 | O=C1c2ccccc2-c2c1c1cc3c(cc1c(=O)n2CCCNS(=O)(=O)c1ccccc1)OCO3 |  |  | 0.617
7 | 100 | > 111 | O=C1c2ccccc2-c2c1c1ccc([N+](=O)[O-])cc1c(=O)n2CCCNS(=O)(=O)c1ccccc1 |  |  | 0.046
8 | 75 | 55.3 | NCCn1c2c(c3ccccc3c1=O)C(=O)c1ccccc1-2 | 78 |  | 
9 | 75 | > 111 | COc1cc2c3c(n(CCCNS(=O)(=O)c4ccccc4)c(=O)c2cc1OC)-c1ccccc1C3=O |  |  | 1.35
10 | 0 | > 111 | COC(=O)c1ccc2c(c1)C(=O)c1c-2n(CCCNS(=O)(=O)c2ccccc2)c(=O)c2cc(OC)c(OC)cc12 |  |  | 12.6
11 | 0 | > 111 | O=C1c2cc(-c3ccccc3)ccc2-c2c1c1ccc([N+](=O)[O-])cc1c(=O)n2CCCNS(=O)(=O)c1ccccc1 |  |  | 0.55
12 | 0 | 17.5 | NCCCCCn1c2c(c3ccccc3c1=O)C(=O)c1ccccc1-2 | 28 |  | 
